Compounds with a hit are over-represented: about 5.8% of the library has one in this group of screens.
T cruzi growth-1: inhibitors of T. cruzi proliferation; T. cruzi beta-gal in NIH3T3, GalScreen luminescence, 90 h; inhibition, % at 8.34 µM; hit rate 5.9% among 77,000; AID 624255;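 active = mean inhibition above about 93%, with at least 55% of replicates each passing it, limit read from the data, passing the limit was not always enough; inconclusive = only one of those two conditions holds; inactive = neither condition holds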
IDH1 R132H inh: IDH1 R132H (human) inhibition | O75874 | IDH1 R132H reductase, diaphorase/resazurin fluorescence, 60 min | inhibition, % at 10 µM | hit rate 0.18% among 70,000; in the data active = inhibition above about 34%; inconclusive = no clear call, values can overlap the other calls; inactive = below about 11%;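 also: 0% = DMSO and 100% = no enzyme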
KDM4C inh: KDM4C (human) demethylase inhibition. hit rate 0.15% among 96,000. inhibition, % at 12.5 µM. GST-KDM4C 2-372, H3K9me3 peptide, LANCE TR-FRET. Q9H3R0;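 active = mean replicate inhibition above about 25%, with at least 55% of replicates also reaching it, limit read from the data, passing the limit was not always enough; inconclusive = only one of those two conditions met; inactive = neither condition met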
Target sequence (Q9H3R0 2-372 limits assumed): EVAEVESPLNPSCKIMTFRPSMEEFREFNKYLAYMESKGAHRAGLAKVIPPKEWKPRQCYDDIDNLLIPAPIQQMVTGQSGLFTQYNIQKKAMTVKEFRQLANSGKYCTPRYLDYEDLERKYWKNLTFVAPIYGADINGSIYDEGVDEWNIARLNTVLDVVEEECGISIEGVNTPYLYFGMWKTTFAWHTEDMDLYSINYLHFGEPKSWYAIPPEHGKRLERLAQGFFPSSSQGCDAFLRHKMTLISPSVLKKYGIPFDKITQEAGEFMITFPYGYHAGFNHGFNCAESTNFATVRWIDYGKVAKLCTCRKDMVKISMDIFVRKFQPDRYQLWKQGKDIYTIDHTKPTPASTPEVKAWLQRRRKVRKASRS
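System: N-terminal GST-fused human GASC-1 (KDM4C) fragment, residues 2-372 / Amount: 10 nM GST-KDM4C in enzyme reaction / Also added: H3K9me3 peptide with Fe(II)/2OG / Times: 30 min demethylation and 1 h detection at room temperature / Signal: LANCE TR-FRET / Read-out basis: Fall in 671/618 emission ratio as inhibition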
Pf Dd2 growth: P. falciparum Dd2 growth inhibition; SYBR Green, 72 h; hits give low values; activity change, % at 10 µM; hit rate 2.3% among 94,000; in the data active = activity change below about -80%; inconclusive = no clear call, values can overlap the other calls
T cruzi growth-2: blocks T. cruzi growth in NIH3T3 host cells. AID 651739. T. cruzi beta-gal in NIH3T3, GalScreen luminescence, 90 h. inhibition, % at 8.35 µM. hit rate 72% among 5,600. shares compounds with T cruzi growth-1;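 active = mean replicate inhibition above about 95% and at least 55% of replicates individually reaching it, limit read from the data; inconclusive = only one of the two criteria is met; inactive = neither criterion is met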
T cruzi growth-3: blocks T. cruzi growth in NIH3T3 host cells; shares compounds with T cruzi growth-1; T. cruzi beta-gal in NIH3T3, GalScreen luminescence, 90 h; inhibition, % at 2.09 µM; hit rate 21% among 5,600;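 active = mean inhibition above about 95%, with at least 55% of replicates also reaching it, limit read from the data; inconclusive = meets just one of the two conditions; inactive = meets neither condition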;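 also: plate controls were neutral control median for no effect and positive control median for full effect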
NIH3T3 tox: kills mouse NIH/3T3 fibroblasts. cytotoxicity (signal decrease), % at 8.35 µM. AID 651742. shares compounds with T cruzi growth-1. NIH/3T3 viability, CellTiter-Glo ATP luminescence, 90 h. hit rate 14% among 5,600;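 active = mean signal decrease across replicates above about 35% based on untreated-well scatter, with enough replicates individually passing, limit read from the data; inconclusive = no rule stated though some were filed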;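 also: 0% = median of neutral control wells and 100% = median of positive control wells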
NIH3T3 tox 2: cytotoxicity in mouse NIH/3T3 fibroblasts | hit rate 56% among 5,600 | NIH/3T3 viability, CellTiter-Glo ATP luminescence, 90 h | AID 651744 | shares compounds with T cruzi growth-1 | inhibition, % at 24.9 µM;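 active = mean loss of cell viability signal at or above a set limit, and enough replicates individually reaching it; inconclusive = meets only the mean limit or only the replicate share; inactive = meets neither condition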;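 also: 0% = median of neutral control wells and 100% = median of positive control wells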
Starred values were filed as active, the others as inactive; ? = inconclusive; · = not tested or not shown.

SMILES	T cruzi growth-1	IDH1 R132H inh	KDM4C inh	Pf Dd2 growth	T cruzi growth-2	T cruzi growth-3	NIH3T3 tox	NIH3T3 tox 2
Cc1ccccc1NC(=O)CN(c1ccc(Br)cc1)S(C)(=O)=O	·	0.9	·	·	·	·	·	·
CO[C@@H](CN(C)S(=O)(=O)c1cccc(Cl)c1)[C@H](C)CN([C@@H](C)CO)S(=O)(=O)c1ccc(Cl)cc1	102.7*	-0.4	-0.2	-13.3	?	23.0	?	75.6*
CC(C)CC#Cc1ccc([C@@H]2[C@@H](CO)N3CCCCN(C(=O)Nc4ccccc4)C[C@@H]23)cc1	111.2*	·	-1.0	9.3	96.6*	93.5	30.2	102.7*
COCC(=O)Nc1ccc2c(c1)OC[C@H](C)N(CCC(F)(F)F)C[C@@H](C)[C@H](OC)CN(C)C2=O	-29.2	0.0	0.6	3.6	·	·	·	·
CN(C)C(=O)c1cccc(-c2ccc([C@@H]3[C@@H](CO)N(C(=O)C4CCC4)[C@H]3C#N)cc2)c1	100.8*	·	-2.2	-5.0	-25.1	3.9	-15.4	0.6
Cc1noc(C)c1S(=O)(=O)N(C)C[C@@H]1OCCCC[C@@H](C)Oc2ccc(NS(=O)(=O)c3ccc(Cl)cc3)cc2C(=O)N([C@H](C)CO)C[C@H]1C	103.1*	0.6	-2.6	-57.0	105.3*	71.3	19.1	1.1
COc1ccccc1-c1ccc([C@H]2[C@@H](CO)N3CCCCN(C(=O)CN4CCOCC4)C[C@@H]23)cc1	?	·	0.5	18.8	76.5	71.3	27.3	64.8*
COCC#Cc1ccc2c(c1)O[C@@H](CN(C)S(=O)(=O)c1cccc(OC)c1)[C@H](C)CN([C@H](C)CO)S2(=O)=O	-10.3	-1.9	1.5	-44.7	·	·	·	·
O=C(c1ccccc1F)N1CC[C@H]2[C@H](CO)Nc3ccc(-c4ccc(F)cc4)cc3[C@H]21	98.5*	·	0.0	-3.0	101.1*	99.4*	11.3	95.0*
C[C@H](CO)N1C[C@H](C)[C@H](CN(C)C(=O)C2CCC2)Oc2cc(C#Cc3ccncc3)ccc2S1(=O)=O	-36.6	·	-2.6	-44.2	·	·	·	·
COc1cccc(S(=O)(=O)N(C)C[C@@H]2OCc3cn(nn3)CCCC(=O)N([C@@H](C)CO)C[C@H]2C)c1	?	-1.3	-0.1	5.4	93.5	3.6	7.4	14.9
Cc1noc(C)c1S(=O)(=O)N(C)C[C@H]1OCCCC[C@H](C)Oc2ccc(NS(=O)(=O)c3ccc(Cl)cc3)cc2C(=O)N([C@@H](C)CO)C[C@@H]1C	94.4	·	1.1	-50.5	·	·	·	·
COc1ccc(CNC(=O)c2cc3c(c(-c4cccc(-c5ccc(C#N)cc5)c4)n2)[C@@H](CCO)N([S@](=O)C(C)(C)C)C3)cc1	98.2*	0.0	-2.2	-52.8	110.7*	106.5*	21.3	37.9*
C[C@@H]1CCCCO[C@@H](CN(C)S(=O)(=O)c2ccc(Cl)cc2)[C@H](C)CN([C@H](C)CO)C(=O)c2cc(NC(=O)C3CCCCC3)ccc2O1	108.3*	·	0.1	-85.9*	110.8*	113.4*	-5.8	-9.2
CN(C)C(=O)c1ccc(-c2ccc([C@H]3[C@@H](CO)N4CCCCN(C(=O)C5CCC5)C[C@H]34)cc2)cc1	113.3*	·	·	7.4	96.5*	?	-11.0	11.7
Cc1ccc(N(CC(=O)Nc2cc(Cl)ccc2C)S(C)(=O)=O)c(C)c1	·	0.1	·	·	·	·	·	·
COc1ccc(CN(C)C[C@@H]2Oc3ccc(NS(=O)(=O)c4ccc(OC)cc4)cc3CC(=O)N([C@H](C)CO)C[C@H]2C)cc1	104.5*	-1.9	-0.5	-7.9	103.4*	80.7	5.7	20.5
C[C@@H]1CN([C@H](C)CO)S(=O)(=O)c2ccc(-c3ccc(F)cc3)cc2O[C@@H]1CN(C)S(C)(=O)=O	·	1.1	0.1	14.7	·	·	·	·
O=C(CC1CCOCC1)Nc1ccc(I)cc1	·	0.0	·	·	·	·	·	·
CNC[C@@H]1OCCCC[C@H](C)Oc2ccc(NS(=O)(=O)c3ccc(C)cc3)cc2C(=O)N([C@@H](C)CO)C[C@H]1C	77.7	·	-0.9	23.3	·	·	·	·
O=C(Nc1ccc(F)cc1)N1CCCCN2[C@H](C1)[C@@H](c1ccc(C#CC3CC3)cc1)[C@@H]2CO	98.8*	·	0.0	-10.9	101.2*	103.5*	25.2	105.4*
C[C@@H]1CN([C@@H](C)CO)C(=O)c2cc(NS(=O)(=O)c3cn(C)cn3)ccc2O[C@@H](C)CCCCO[C@H]1CN(C)Cc1ccc(C(F)(F)F)cc1	10.6	·	1.9	-34.5	·	·	·	·
C[C@@H]1CN([C@@H](C)CO)C(=O)c2cccc(NC(=O)Nc3ccc(C(F)(F)F)cc3)c2O[C@@H]1CN(C)Cc1ccc(Oc2ccccc2)cc1	123.9*	·	·	-71.6	87.4	111.0*	59.5*	105.2*
C=CCN1C(=O)[C@]2(O[C@H](CCO)[C@@H]([Si](C)(C)c3ccc(OC)cc3)[C@@H]2C)c2cc(NC(=O)[C@H](C)O)ccc21	·	-0.4	·	·	·	·	·	·
COc1ccccc1CNC(=O)C[C@@H]1CC[C@@H](NC(C)=O)[C@H](CO)O1	?	-0.3	-1.4	-14.7	3.5	-23.8	-14.8	3.3
SMILES	T cruzi growth-1	IDH1 R132H inh	KDM4C inh	Pf Dd2 growth	T cruzi growth-2	T cruzi growth-3	NIH3T3 tox	NIH3T3 tox 2
C[C@H](CO)N1C[C@H](C)[C@H](CN(C)Cc2ccc3c(c2)OCO3)Oc2c(NC(=O)Nc3ccc(C(F)(F)F)cc3)cccc2C1=O	103.1*	0.4	-3.5	-20.4	107.9*	102.6*	15.4	103.5*
COc1ccccc1S(=O)(=O)N(C)C[C@H]1OCc2ccccc2-c2c(n(C)c3ccccc23)C(=O)N([C@@H](C)CO)C[C@H]1C	51.3	-1.8	-0.1	-67.6	·	·	·	·
C[C@@H]1CN([C@H](C)CO)C(=O)c2cc(C3=CCCC3)cnc2O[C@H]1CN(C)C(=O)Cc1ccncc1	0.6	4.1	3.2	-10.6	·	·	·	·
CN(C)CC#Cc1ccc([C@@H]2[C@@H](CO)N3CCCCN(C(=O)Nc4cc(F)ccc4F)C[C@H]23)cc1	100.3*	·	3.8	-3.7	?	44.6	7.9	28.1*
Cc1ccccc1S(=O)(=O)N1CCCCN2[C@H](CO)[C@@H](c3ccc(-c4ccccc4)cc3)[C@@H]2C1	101.6*	·	·	2.5	97.7*	80.4	35.6*	44.9*
C[C@@H]1CN([C@@H](C)CO)C(=O)c2c(c3ccccc3n2C)-c2ccccc2CO[C@@H]1CN(C)S(=O)(=O)c1cn(C)cn1	?	-2.9	-0.6	0.9	7.5	-50.4	1.0	31.0*
CC(C)C#Cc1ccc([C@H]2[C@H](CO)N3CCCCN(S(=O)(=O)Cc4ccccc4)C[C@@H]23)cc1	108.8*	·	0.0	-16.5	105.6*	66.3	19.9	103.6*
